Experiments:
Homo sapiens [1] = experiment: Toxicity in healthy human assessed as occurrence of adverse event at 40 mg, po administered daily for 3 days as two 20-mg immediate-release tablets during 10 hrs overnight fasting state; assay type: organism-based; conditions: in vivo
Procedure, shortened: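 3-day daily oral tablet dosing in healthy Caucasian men (8 active, 4 placebo per dose). Adverse events were collected by open questioning and spontaneous report. Severity was graded mild (daily activities unaffected), moderate (some interference) or severe (activities not completed).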

Homo sapiens [2] = experiment: Toxicity in healthy human assessed as occurrence of clinically relevant changes in vital signs at 40 mg, po administered daily for 3 days as two 20-mg immediate-release tablets during 10 hrs overnight fasting state; assay type: organism-based; conditions: in vivo
Procedure, shortened: (§1)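 Healthy Caucasian men received single ascending doses (10–40 mg solution, 80 mg tablets) or 3-day daily tablet courses, all fasting, with randomized placebo controls. Supine blood pressure, heart rate and resting 12-lead ECG were recorded before and after dosing.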

Homo sapiens [3] = experiment: Toxicity in healthy human assessed as occurrence of changes in electrocardiogram parameters at 10 to 80 mg, po administered as single ascending doses during 10 hrs overnight fasting state; assay type: organism-based; conditions: in vivo; procedure, shortened: as §1
Homo sapiens [4] = experiment: Toxicity in healthy human assessed as decrease in alanine aminotransferase level at 80 mg, po administered daily for 3 days as four 20-mg immediate-release tablets during 10 hrs overnight fasting state measured after 2 days last post treatment; assay type: organism-based; conditions: in vivo, 48 h
[5] = Cmax in healthy human plasma at 40 mg, po administered as single ascending doses as solution during 10 hrs overnight fasting state; assay type: ADME, organism-based; parameters: dose 40 mg, route oral
Procedure, shortened: (§2)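 Healthy Caucasian male volunteers, single oral dose with 240 ml water after a 10-h overnight fast. Heparinised venous blood was drawn predose and at 0.25–14 h. Plasma was stored frozen. Parent drug and metabolites M1–M3 were measured by LC/MS-MS (MRM, deuterated internal standard). Noncompartmental analysis gave Cmax observed, t1/2 = 0.693/kel (terminal regression) and MRT = AUMC/AUC. Values are geometric means.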

[6] = Mean residence time in healthy human at 40 mg, po administered as single ascending doses as solution during 10 hrs overnight fasting state; assay type: ADME, organism-based; conditions: in vivo; procedure, shortened: as §2
[7] = Mean residence time in healthy human at 80 mg, po administered as single immediate release tablets during 10 hrs overnight fasting state; assay type: ADME, organism-based; conditions: in vivo
Procedure, shortened: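 Healthy Caucasian male volunteers (n=6 active, 2 placebo, randomized), single 80 mg dose as four 20-mg tablets with 240 ml water after 10-h fast. Venous lithium-heparin plasma sampled predose and 0.25–14 h; analysed by LC/MS-MS (MRM, deuterated internal standard). Noncompartmental analysis; Tmax observed directly; MRT = AUMC/AUC with extrapolation to infinity via kel.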

[8] = Mean residence time in healthy human at 80 mg, po administered as four 20 mg immediate release tablets daily for 3 days during 10 hrs overnight fasting state measured after 1 day; assay type: ADME, organism-based; conditions: in vivo
Procedure, shortened: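 Healthy Caucasian males took tablets once daily for 3 days with 240 ml water after a 10-h fast. Heparinised blood was drawn predose and at 0.25–14 h after the first and last doses. Plasma parent drug and metabolites M1–M3 were measured by LC/MS-MS (MRM, deuterated internal standard). Noncompartmental analysis gave Cmax observed, t1/2 = 0.693/kel and MRT = AUMC/AUC. Values are geometric means.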

[9] = Apparent volume of distribution with respect to the bioavailability in healthy human at 80 mg, po administered as four 20 mg immediate release tablets daily for 3 days during 10 hrs overnight fasting state measured after 1 day; assay type: ADME, organism-based; conditions: in vivo, read-out: Vc/F
Procedure, shortened: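 Healthy Caucasian males took 40 mg (2×20-mg IR tablets) or 80 mg (4 tablets) orally daily for 3 days after a 10-h fast. Plasma parent drug was measured by LC/MS-MS from predose to 14 h after the first and third doses. Noncompartmental analysis: AUC by log-linear trapezoid extrapolated via kel, CL/F = dose/AUC, V/F = CL/F÷kel, geometric means.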

## C[C@H]1[C@H](N2CCS(=O)(=O)CC2)O[C@@H]2O[C@@]3(C)CC[C@H]4[C@H](C)CC[C@@H]1[C@@]24OO3 [ARTEMIFONE]
Homo sapiens [1]
  Activity: Non-toxic
Homo sapiens [2]
  Activity: Non-toxic
Homo sapiens [3]
  Activity: Non-toxic
Homo sapiens [4]
  Activity: Non-toxic
[5]
  Cmax: 83 ng/mL
[6]
  MRT: 2.39 h
[7]
  MRT: 2.64 h
[8]
  MRT: 3.3 h
[9]
  Vd/F: 13 L/kg

From ChEMBL document CHEMBL1671864, “First assessment in humans of the safety, tolerability, pharmacokinetics, and ex vivo pharmacodynamic antimalarial activity of the new artemisinin derivative artemisone” (Antimicrob Agents Chemother, 2008)
